Experiments:
[1] = target: T1, Voltage-dependent T-type calcium channel subunit alpha-1G (Homo sapiens, UniProt O43497); experiment: Inhibition of T-type calcium channel alpha1G expressed in human HEK293 cells assessed as inhibition of KCl-induced increase in calcium level at 10 uM after 60 mins by FDSS6000 assay
[2] = Cmax in po dosed rat; assay type: ADME, organism-based; set-up: route oral; settings: in vivo
In short: (§1)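 Rat plasma pharmacokinetics after intravenous (n = 4) or oral (n = 3) dosing. Brain-to-plasma ratio, Cmax, Tmax, half-life, Vdss and oral bioavailability were derived per route. Values are given as mean with standard deviation.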

[3] = target: Voltage-gated inwardly rectifying potassium channel KCNH2 (Homo sapiens, UniProt Q12809); experiment: Inhibition of human ERG
[4] = Tmax in po dosed rat; assay type: ADME, organism-based; settings: in vivo
In short: as §1

[5] = Ratio of drug level in brain to plasma in po dosed rat; assay type: ADME, organism-based; settings: read-out: BPR
In short: as §1

[6] = Half life in po dosed rat; assay type: ADME, organism-based; settings: in vivo
In short: as §1

[7] = Volume of distribution at steady state in iv dosed rat; assay type: ADME, organism-based; settings: in vivo, read-out: Vdss
In short: as §1

[8] = Oral bioavailability in rat; assay type: ADME, organism-based; settings: in vivo
In short: as §1

[9] = Half life in iv dosed rat; assay type: ADME, organism-based; settings: in vivo
In short: as §1

[10] = Ratio of drug level in brain to plasma in iv dosed rat; assay type: ADME, organism-based; settings: read-out: BPR
In short: as §1

[11] = target: Voltage-dependent N-type calcium channel subunit alpha-1B (Homo sapiens, UniProt Q00975); experiment: Inhibition of N-type calcium channel Alpha-1B
Sequence of Voltage-dependent N-type calcium channel subunit alpha-1B (Q00975 whole entry): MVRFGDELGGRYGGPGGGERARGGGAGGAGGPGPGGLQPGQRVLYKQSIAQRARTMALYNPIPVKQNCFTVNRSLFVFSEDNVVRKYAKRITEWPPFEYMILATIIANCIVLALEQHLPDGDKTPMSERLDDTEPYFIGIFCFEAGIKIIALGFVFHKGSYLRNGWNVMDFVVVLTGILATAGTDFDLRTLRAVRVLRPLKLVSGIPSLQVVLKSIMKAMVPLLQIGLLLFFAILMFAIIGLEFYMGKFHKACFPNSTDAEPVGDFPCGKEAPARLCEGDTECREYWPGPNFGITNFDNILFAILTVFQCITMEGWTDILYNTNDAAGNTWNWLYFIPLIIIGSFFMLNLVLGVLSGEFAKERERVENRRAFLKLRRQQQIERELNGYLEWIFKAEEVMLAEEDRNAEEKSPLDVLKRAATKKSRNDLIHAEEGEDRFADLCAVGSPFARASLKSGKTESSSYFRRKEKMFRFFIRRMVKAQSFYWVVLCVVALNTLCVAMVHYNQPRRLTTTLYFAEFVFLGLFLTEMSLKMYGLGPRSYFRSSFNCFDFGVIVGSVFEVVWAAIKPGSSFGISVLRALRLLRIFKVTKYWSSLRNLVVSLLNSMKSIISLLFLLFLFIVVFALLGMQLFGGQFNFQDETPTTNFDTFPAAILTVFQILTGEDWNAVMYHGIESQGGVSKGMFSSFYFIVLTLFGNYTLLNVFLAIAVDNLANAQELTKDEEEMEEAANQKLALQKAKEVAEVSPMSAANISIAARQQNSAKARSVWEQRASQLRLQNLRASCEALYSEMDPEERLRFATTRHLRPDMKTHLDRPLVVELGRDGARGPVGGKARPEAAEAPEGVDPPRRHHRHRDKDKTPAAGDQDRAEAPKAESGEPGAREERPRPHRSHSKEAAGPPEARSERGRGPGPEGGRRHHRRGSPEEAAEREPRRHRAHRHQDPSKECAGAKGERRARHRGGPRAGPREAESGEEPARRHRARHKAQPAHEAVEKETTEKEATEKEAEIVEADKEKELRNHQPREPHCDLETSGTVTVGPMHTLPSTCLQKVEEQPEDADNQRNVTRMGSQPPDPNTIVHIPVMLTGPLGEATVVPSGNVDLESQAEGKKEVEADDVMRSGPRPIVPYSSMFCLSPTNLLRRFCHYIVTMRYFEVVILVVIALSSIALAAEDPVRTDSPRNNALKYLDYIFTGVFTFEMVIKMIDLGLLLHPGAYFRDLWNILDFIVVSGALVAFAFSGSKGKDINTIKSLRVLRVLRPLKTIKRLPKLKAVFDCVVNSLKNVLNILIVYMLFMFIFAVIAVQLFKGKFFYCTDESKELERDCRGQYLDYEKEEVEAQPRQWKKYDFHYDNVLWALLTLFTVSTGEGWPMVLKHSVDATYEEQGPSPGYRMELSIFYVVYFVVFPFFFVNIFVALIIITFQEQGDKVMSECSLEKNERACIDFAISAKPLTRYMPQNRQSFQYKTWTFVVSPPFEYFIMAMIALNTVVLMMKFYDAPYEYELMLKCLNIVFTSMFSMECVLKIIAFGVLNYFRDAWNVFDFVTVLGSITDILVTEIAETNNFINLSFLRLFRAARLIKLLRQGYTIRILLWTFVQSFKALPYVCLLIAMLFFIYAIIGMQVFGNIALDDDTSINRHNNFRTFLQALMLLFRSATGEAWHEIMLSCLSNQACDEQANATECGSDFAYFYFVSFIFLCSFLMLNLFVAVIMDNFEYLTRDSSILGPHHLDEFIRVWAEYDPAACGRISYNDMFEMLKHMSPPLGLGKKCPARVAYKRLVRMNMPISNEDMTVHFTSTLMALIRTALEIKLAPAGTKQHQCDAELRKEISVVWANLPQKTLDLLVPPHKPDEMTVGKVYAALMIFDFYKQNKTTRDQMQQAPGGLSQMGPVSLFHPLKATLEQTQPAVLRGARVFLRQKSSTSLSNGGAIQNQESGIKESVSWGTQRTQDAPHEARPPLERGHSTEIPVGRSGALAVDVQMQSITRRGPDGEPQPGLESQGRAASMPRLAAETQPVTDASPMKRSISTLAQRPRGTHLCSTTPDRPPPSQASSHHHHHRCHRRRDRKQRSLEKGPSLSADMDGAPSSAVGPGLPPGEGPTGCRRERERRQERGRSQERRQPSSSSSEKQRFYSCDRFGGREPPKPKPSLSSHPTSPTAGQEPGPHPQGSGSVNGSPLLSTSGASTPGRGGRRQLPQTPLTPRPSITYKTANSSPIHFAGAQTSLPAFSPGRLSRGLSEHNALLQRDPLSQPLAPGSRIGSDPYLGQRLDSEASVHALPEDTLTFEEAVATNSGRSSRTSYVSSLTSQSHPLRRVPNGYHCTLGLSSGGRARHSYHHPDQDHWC

[12] = target: T1, Voltage-dependent T-type calcium channel subunit alpha-1G; experiment: Inhibition of T-type calcium channel alpha1G expressed in human HEK293 cells assessed as inhibition of peak currents by whole-cell patch-clamp method; assay type: cell-based
In short: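 Whole-cell recording of α1G T-type Ca²⁺ currents, evoked every 15 s by a 50 ms depolarizing step from −100 mV to −30 mV. Peak-current inhibition was measured across compound concentrations. IC50 was obtained by fitting raw data to dose–response curves.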

T1 sequence (O43497 whole entry): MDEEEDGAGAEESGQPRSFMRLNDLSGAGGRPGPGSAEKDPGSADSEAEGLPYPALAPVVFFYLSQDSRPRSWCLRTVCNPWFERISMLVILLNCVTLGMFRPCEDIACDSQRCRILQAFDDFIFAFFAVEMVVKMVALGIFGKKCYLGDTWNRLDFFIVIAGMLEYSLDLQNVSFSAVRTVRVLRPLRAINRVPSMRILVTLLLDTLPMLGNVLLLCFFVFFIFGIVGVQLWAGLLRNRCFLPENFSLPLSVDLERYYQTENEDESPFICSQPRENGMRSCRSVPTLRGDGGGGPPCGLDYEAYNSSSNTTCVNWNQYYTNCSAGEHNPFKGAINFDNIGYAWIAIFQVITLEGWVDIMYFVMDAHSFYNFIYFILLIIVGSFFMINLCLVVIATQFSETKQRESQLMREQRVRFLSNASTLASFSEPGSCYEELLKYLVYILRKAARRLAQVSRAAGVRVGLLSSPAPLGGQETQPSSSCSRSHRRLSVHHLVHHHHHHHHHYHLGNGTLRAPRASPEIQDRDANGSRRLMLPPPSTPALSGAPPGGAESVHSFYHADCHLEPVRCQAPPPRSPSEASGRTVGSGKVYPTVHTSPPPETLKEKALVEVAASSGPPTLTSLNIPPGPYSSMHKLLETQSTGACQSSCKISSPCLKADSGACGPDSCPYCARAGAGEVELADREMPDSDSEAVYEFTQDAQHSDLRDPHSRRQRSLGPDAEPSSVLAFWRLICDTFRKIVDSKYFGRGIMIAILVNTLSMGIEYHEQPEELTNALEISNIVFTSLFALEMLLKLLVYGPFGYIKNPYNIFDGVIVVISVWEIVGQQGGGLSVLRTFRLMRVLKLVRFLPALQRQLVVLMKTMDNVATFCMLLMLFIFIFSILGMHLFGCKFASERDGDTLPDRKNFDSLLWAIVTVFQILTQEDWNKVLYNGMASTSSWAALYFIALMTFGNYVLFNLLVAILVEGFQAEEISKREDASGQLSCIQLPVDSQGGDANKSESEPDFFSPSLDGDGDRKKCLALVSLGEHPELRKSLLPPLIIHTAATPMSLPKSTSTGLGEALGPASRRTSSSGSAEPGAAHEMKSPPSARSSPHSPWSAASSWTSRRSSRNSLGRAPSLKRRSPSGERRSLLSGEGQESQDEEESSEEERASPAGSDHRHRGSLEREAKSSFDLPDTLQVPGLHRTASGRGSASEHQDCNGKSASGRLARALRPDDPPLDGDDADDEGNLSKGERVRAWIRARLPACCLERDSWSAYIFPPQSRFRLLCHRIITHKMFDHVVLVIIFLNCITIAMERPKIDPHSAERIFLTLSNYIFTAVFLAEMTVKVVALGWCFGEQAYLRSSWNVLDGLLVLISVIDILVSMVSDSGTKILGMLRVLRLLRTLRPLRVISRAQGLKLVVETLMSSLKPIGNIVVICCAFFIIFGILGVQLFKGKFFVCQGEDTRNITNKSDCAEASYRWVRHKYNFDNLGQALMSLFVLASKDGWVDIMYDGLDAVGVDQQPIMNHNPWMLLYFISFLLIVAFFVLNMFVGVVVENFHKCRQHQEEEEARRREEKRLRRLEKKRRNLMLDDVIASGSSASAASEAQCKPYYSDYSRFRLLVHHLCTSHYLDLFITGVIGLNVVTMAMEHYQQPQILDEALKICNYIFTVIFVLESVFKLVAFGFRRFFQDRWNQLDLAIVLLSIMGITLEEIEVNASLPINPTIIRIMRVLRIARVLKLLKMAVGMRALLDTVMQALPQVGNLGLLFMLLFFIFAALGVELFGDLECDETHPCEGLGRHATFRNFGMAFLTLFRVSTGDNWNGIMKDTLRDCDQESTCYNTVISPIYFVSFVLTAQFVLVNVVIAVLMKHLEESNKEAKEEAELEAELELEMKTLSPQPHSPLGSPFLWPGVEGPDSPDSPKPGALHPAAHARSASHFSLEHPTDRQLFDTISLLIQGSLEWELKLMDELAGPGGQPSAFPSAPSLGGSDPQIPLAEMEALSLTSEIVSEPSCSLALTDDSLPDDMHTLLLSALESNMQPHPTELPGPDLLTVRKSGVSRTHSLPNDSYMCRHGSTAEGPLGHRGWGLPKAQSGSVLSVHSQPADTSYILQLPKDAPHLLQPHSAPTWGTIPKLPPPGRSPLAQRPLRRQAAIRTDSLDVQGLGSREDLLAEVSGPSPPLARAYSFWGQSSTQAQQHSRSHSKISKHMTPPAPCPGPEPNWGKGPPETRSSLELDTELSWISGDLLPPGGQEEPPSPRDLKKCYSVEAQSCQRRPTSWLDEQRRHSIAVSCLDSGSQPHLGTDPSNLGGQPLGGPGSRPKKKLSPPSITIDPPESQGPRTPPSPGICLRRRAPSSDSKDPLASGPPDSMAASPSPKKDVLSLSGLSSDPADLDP

| inhibition [1] [%] | SMILES | also measured |
| --- | --- | --- |
| 51.8 | Cc1ccccc1NC(=O)CN1CCCN(Cc2nc3ccccc3[nH]2)CC1 |  |
| 60.7 | O=C(CN1CCCN(Cc2nc3ccccc3[nH]2)CC1)Nc1ccc(C(F)(F)F)cc1 | Cmax [2]: 2280 ng/mL; IC50 [3]: 4970 nM; Tmax [4]: 2 h; Kp [5]: 0.105; half-life [6]: 4.34 h; Vd [7]: 2.33 L/kg; bioavailability [8]: 43.4%; half-life [9]: 5.67 h; Kp [10]: 0.438; IC50 [11]: 28700 nM; IC50 [12]: 1230 nM |
| 22.3 | O=C(CNc1ccccc1F)N1CCCN(Cc2nc3ccccc3[nH]2)CC1 |  |
| 29.5 | Cc1cccc(C)c1NCC(=O)N1CCCN(Cc2nc3ccccc3[nH]2)CC1 |  |
| 51.3 | O=C(CN1CCCN(Cc2nc3ccccc3[nH]2)CC1)Nc1ccc(Cl)cc1 |  |
| 56.2 | Cc1ccc(NC(=O)CN2CCCN(Cc3nc4ccccc4[nH]3)CC2)cc1C | IC50 [12]: 2390 nM |
| 28.2 | O=C(CNc1ccc(C(F)(F)F)cc1)N1CCCN(Cc2nc3ccccc3[nH]2)CC1 |  |
| 56.8 | O=C(CN1CCCN(Cc2nc3ccccc3[nH]2)CC1)Nc1ccccc1Cl | IC50 [12]: 1470 nM |
| 57.4 | CCc1cccc(CC)c1NC(=O)CN1CCCN(Cc2nc3ccccc3[nH]2)CC1 | IC50 [12]: 2080 nM |
| 32.4 | COc1ccc(NC(=O)CN2CCCN(Cc3nc4ccccc4[nH]3)CC2)cc1 |  |
| 27.3 | O=C(CNc1cccc(C(F)(F)F)c1)N1CCCN(Cc2nc3ccccc3[nH]2)CC1 |  |
| 7.04 | Cc1ccccc1NCC(=O)N1CCCN(Cc2nc3ccccc3[nH]2)CC1 |  |
| 54.8 | Cc1cccc(NC(=O)CN2CCCN(Cc3nc4ccccc4[nH]3)CC2)c1 |  |
| 40.9 | O=C(CNc1cccc(Cl)c1)N1CCCN(Cc2nc3ccccc3[nH]2)CC1 |  |
| 59.1 | COc1ccccc1NC(=O)CN1CCCN(Cc2nc3ccccc3[nH]2)CC1 | IC50 [12]: 12600 nM |
| 7.52 | O=C(CNc1cccc(F)c1)N1CCCN(Cc2nc3ccccc3[nH]2)CC1 |  |
| 0.92 | COc1ccc(NCC(=O)N2CCCN(Cc3nc4ccccc4[nH]3)CC2)cc1 |  |
| 12.8 | O=C(CNc1ccc(F)cc1)N1CCCN(Cc2nc3ccccc3[nH]2)CC1 |  |
| 62.4 | CCc1cccc(CC)c1NCC(=O)N1CCCN(Cc2nc3ccccc3[nH]2)CC1 | IC50 [12]: 4000 nM |
| 46.6 | O=C(CN1CCCN(Cc2nc3ccccc3[nH]2)CC1)Nc1ccc(F)cc1 |  |

| inhibition [1] [%] | SMILES | also measured |
| --- | --- | --- |
| 47.6 | Cc1ccc(NC(=O)CN2CCCN(Cc3nc4ccccc4[nH]3)CC2)c(C)c1 |  |
| 1.54 | COc1cccc(NCC(=O)N2CCCN(Cc3nc4ccccc4[nH]3)CC2)c1 |  |
| 66 | O=C(CNc1ccccc1C(F)(F)F)N1CCCN(Cc2nc3ccccc3[nH]2)CC1 | IC50 [3]: 1320 nM; IC50 [12]: 3170 nM |
| 8.29 | COc1ccccc1NCC(=O)N1CCCN(Cc2nc3ccccc3[nH]2)CC1 |  |
| 21.1 | Cc1ccc(NCC(=O)N2CCCN(Cc3nc4ccccc4[nH]3)CC2)c(C)c1 |  |
| 46.1 | COc1cccc(NC(=O)CN2CCCN(Cc3nc4ccccc4[nH]3)CC2)c1 |  |
| 8.48 | Cc1cccc(NCC(=O)N2CCCN(Cc3nc4ccccc4[nH]3)CC2)c1 |  |
| 32.2 | O=C(CNc1ccccc1Cl)N1CCCN(Cc2nc3ccccc3[nH]2)CC1 |  |
| 16.5 | Cc1ccc(NCC(=O)N2CCCN(Cc3nc4ccccc4[nH]3)CC2)cc1C |  |
| 44.8 | Cc1ccc(NC(=O)CN2CCCN(Cc3nc4ccccc4[nH]3)CC2)cc1 |  |
|  | COCC(=O)O[C@]1(CCN(C)CCCc2nc3ccccc3[nH]2)CCc2cc(F)ccc2[C@@H]1C(C)C [MIBEFRADIL] | IC50 [11]: 1340 nM |
| 60.1 | O=C(CN1CCCN(Cc2nc3ccccc3[nH]2)CC1)Nc1cccc(C(F)(F)F)c1 |  |
| 46.4 | O=C(CN1CCCN(Cc2nc3ccccc3[nH]2)CC1)Nc1cccc(F)c1 |  |
| 16.4 | Cc1ccc(NCC(=O)N2CCCN(Cc3nc4ccccc4[nH]3)CC2)cc1 |  |
| 39.8 | Cc1cccc(C)c1NC(=O)CN1CCCN(Cc2nc3ccccc3[nH]2)CC1 |  |
| 32.4 | O=C(CN1CCCN(Cc2nc3ccccc3[nH]2)CC1)Nc1ccccc1F |  |
| 41.7 | O=C(CN1CCCN(Cc2nc3ccccc3[nH]2)CC1)Nc1cccc(Cl)c1 |  |
| 41.7 | O=C(CN1CCCN(Cc2nc3ccccc3[nH]2)CC1)Nc1ccccc1C(F)(F)F |  |
| 36.9 | O=C(CNc1ccc(Cl)cc1)N1CCCN(Cc2nc3ccccc3[nH]2)CC1 |  |
